Measurements pooled from the literature.
Each line is one published result; the experiments were not run side by side.
Target: Mitogen-activated protein kinase kinase kinase 14 (MAP3K14, Homo sapiens, UniProt Q99558)

Compound	read-out	mode	method	concentration	quantity	value
CC(C)(O)[C@H]1CC[C@H](Nc2ccc3ncc(-c4cccc(C(F)(F)F)c4)n3n2)CC1	enzyme activity	inhibitor	–	1 µM	remaining activity	114%
CC(C)(C)c1nc(-c2cccc(NS(=O)(=O)c3c(F)cccc3F)c2F)c(-c2ccnc(N)n2)s1	enzyme activity	inhibitor	radiometric	1 µM	remaining activity	100%
CCCOc1ccc([C@H]2[C@H](C(=O)O)[C@@H](c3ccc4c(c3)OCO4)CN2CC(=O)Nc2c(CC)cccc2CC)cc1	cell-free assay	–	competition with immobilised ligand	1 µM	remaining binding	85%
N#CCCc1ccc2c(c1)-c1[nH]c3ccc([N+](=O)[O-])cc3c1CC(=O)N2	cell-free assay	–	–	0.5 µM	remaining signal	161%
C[C@@H](c1cccc(C#N)c1)n1cc(Cl)cc(C(N)=O)c1=N	cell-free assay	–	competition with immobilised ligand	1 µM	remaining binding	93%
C[C@@H]1CCN(c2nccc(-c3cnn4ncccc34)n2)C1	binding	–	competition with immobilised ligand	1 µM	remaining binding	72%
CC(C)(C)c1nc2c(s1)c1nc(N)ncc1c1ccc(NS(=O)(=O)c3c(F)cccc3F)c(F)c12	enzyme activity	inhibitor	radiometric	1 µM	remaining activity	104%
Nc1ncnc2occ(-c3ccc(NC(=O)Nc4cc(C(F)(F)F)ccc4F)cc3)c12	cell-free assay	inhibitor	–	20 µM	remaining signal	93%
